Rows were chosen to be rich in hits. Some 1.3% of all compounds tested hit in one or more screens of this group.
STK33 kinase inh – inhibitors of purified STK33 kinase, primary screen, biochemical, ADP-Glo luminescence, homogeneous, cell-free. inhibition, % at 10 µM. AID 2661, 2010. 320,000 tested, 0.073% active. Serine/threonine-protein kinase 33 (Homo sapiens), Q9BYT3. MBP phosphorylation;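 active means inhibition at or above 25%, using the most active replicate where run in duplicate; inactive means inhibition below 25%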
LANA-H2B inh – blockers of LANA interaction with H2A/H2B – biochemical, FP readout, HTS, primary screen. inhibition, % (concentration not given with the values). 320,000 tested, 0.6% active. cell-free LANA-H2A/H2B peptide, fluorescence polarization. AID 2629, 2010; in the data active means inhibition mostly above about 10%, no sharp cut-off; inactive means mostly below about 6.7%
Target sequence (Q9QR71 whole entry, looked up): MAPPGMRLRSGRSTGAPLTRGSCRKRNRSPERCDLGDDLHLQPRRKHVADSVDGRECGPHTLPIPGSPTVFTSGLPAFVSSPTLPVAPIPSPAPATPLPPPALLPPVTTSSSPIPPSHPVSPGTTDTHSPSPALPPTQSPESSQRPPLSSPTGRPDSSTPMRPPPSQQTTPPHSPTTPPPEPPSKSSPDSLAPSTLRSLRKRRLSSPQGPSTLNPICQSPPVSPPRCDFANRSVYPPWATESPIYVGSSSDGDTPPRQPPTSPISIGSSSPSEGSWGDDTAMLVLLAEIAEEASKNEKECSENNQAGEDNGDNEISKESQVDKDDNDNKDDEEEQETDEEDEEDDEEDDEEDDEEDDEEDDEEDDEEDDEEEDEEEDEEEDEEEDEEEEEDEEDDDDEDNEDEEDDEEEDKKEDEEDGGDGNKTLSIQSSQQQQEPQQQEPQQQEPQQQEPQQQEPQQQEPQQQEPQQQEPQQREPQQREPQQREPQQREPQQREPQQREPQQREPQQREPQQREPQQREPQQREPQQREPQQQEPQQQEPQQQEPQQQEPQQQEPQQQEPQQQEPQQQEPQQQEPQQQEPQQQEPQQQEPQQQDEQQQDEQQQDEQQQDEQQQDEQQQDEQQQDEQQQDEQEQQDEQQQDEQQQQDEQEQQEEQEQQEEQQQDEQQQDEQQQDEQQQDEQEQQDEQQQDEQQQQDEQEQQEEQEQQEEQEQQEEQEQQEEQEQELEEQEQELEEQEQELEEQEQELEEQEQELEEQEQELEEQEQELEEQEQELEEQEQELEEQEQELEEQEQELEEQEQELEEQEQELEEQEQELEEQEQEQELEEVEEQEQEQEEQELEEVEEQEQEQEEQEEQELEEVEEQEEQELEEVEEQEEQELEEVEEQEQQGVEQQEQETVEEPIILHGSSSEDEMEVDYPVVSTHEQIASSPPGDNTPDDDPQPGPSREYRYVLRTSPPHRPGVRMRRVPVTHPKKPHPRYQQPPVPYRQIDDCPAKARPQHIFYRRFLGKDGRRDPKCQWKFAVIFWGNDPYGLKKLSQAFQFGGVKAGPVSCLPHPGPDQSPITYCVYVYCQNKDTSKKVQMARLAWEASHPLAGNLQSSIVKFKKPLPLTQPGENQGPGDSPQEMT
Lipid droplet – inhibitors of hepatocyte lipid droplet formation, primary screen, imaging, high-throughput imaging, BODIPY stain; AID 1656, 2009; inhibition, % at 6.5 µM; AML12 mouse hepatocytes, oleate lipid droplets; 240,000 tested, 0.4% active;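 active means lipid droplet intensity inhibited by at least 50%, with more than 500 cells counted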
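Assay system: AML12 mouse liver cells | Compound dosing: One dose, 6.5 µM compound | Read-out basis: Droplet intensity reduction, % inhibition | Measured by: Fluorescence imaging, 20x objective, two fields per well | Schedule: Overnight treatment with compound plus oleate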
TAG inh – inhibitors of triacylglycerol accumulation, primary screen, cell-based, uHTS, fluorescence, H9c2 | H9c2 cells, Nile Red lipid (TAG) fluorescence; cells loaded with 200 µM oleic acid | inhibition, % at 12.5 µM | 230,000 tested, 0.66% active;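 active means pattern-corrected inhibition of lipid staining of at least 50% with the nuclear-stain viability signal not falling by more than 50%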
GSK3B inh – human GSK3beta kinase inhibitors, primary screen, biochemical, cell-free homogeneous, HTS; Glycogen synthase kinase-3 beta (Homo sapiens), P49841; GST-GSK3beta kinase, ADP-Glo luminescence, 60 min; active compounds read low; activity score (negative = inhibition), % at 10 µM; 300,000 tested, 0.038% active; AID 2097, 2009;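 active means more than half of replicate wells score below -50%, meaning over 50% inhibition versus plate controls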
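Test system: GST-fused GSK3beta enzyme, cell-free | Quantity: 1.6 ng GST-GSK3beta enzyme per well | Reagent: 25 µM ATP with peptide substrate | Schedule: 60 min enzyme reaction, room temperature | Signal: Luminescent ADP-Glo measurement of ADP formed | Read-out basis: Score relative to plate controls | Control set: DMSO and 20 µM GW8510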
GSK3 alpha inh – blockers of GSK3A enzyme activity – biochemical, luminescence, cell-free homogeneous, HTS, primary screen; AID 2650, 2010; inhibition, % at 10 µM; GSK-3 alpha kinase, ADP-Glo luminescence, 60 min; 320,000 tested, 0.1% active; Glycogen synthase kinase-3 alpha (Homo sapiens), P49840;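 active means more than half of replicates show inhibition above 20%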;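 further: GST-tagged GSK-3 alpha with peptide substrate and 25 µM ATP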
TAG conf – triacylglycerol accumulation inhibitors, retest, confirmation, cell-based, single concentration, Nile Red fluorescence, H9c2 | shares compounds with TAG inh | H9c2 lipid accumulation; cells loaded with 200 µM oleic acid | inhibition, % at 12.5 µM | 990 tested, 71% active;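 active means mean inhibition across replicates of 40% or more; inactive means mean inhibition below 40%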
Hits are given with their value; i = inactive; nt = not tested or not shown.

SMILES	STK33 kinase inh	LANA-H2B inh	Lipid droplet	TAG inh	GSK3B inh	GSK3 alpha inh	TAG conf
O=C1NC(Cc2ccc(O)cc2)c2nc3ccc(F)cc3c(=O)n2-c2cc3ccccc3cc21 (centres undefined)	nt	nt	nt	78	nt	nt	67
COc1ccc(C2c3cc4c(cc3OC(N3CCOCC3)C2C)OCO4)c(OC)c1 (centres undefined)	nt	nt	nt	55	nt	nt	75
O=C(NCCCN1CCN(c2cccc(Cl)c2)CC1)C1(S(=O)(=O)c2ccc(Cl)cc2)CC1	i	i	i	i	i	i	nt
COc1ccc(CO[C@@H]2O[C@H](CO)[C@@H](O)[C@H](O)[C@H]2NC(C)=O)cc1OC	i	i	i	nt	i	i	nt
Nc1c(Cl)cc(-c2csc(N3CCCC3c3nc4cc(Cl)c(Cl)cc4n3CCCO)n2)cc1Cl (centres undefined)	i	i	nt	71	i	i	79
Cn1c(=O)c(C(=O)NNC(=O)c2ccccc2Br)c(O)c2ccccc21	i	i	i	nt	i	i	nt
N#C/C(=C/C1=C(N2CCOCC2)C(=C/c2ccccc2)/CC1)C(=O)Nc1ccccc1F	nt	nt	nt	i	nt	nt	nt
O=[N+]([O-])c1cc(S(=O)(=O)Nc2cccc(Cl)c2)ccc1N/N=C/c1ccc(N2CCOCC2)cc1	i	i	i	80	i	i	79
O=S(=O)(c1ccc(OCC(O)CNC23CC4CC(CC(C4)C2)C3)c(Cl)c1)N1CCOCC1 (centres undefined)	nt	nt	i	59	i	nt	i
CCOc1ccc2c(c1)sc(=NC(=O)C1CC1)n2C	i	i	i	nt	i	i	nt
Cc1ccc2nc3n(c(=O)c2c1)-c1cc2ccccc2cc1C(=O)NC3Cc1ccc(O)cc1 (centres undefined)	nt	nt	nt	64	nt	nt	57
Cc1ccsc1-c1nc(C(N)=O)c2[nH]c(=O)n(-c3ccc(Cl)cc3)c2n1	i	i	i	57	i	i	42
Cc1ccc(Cc2c(-c3ccc(Br)cc3)nc3ccc(Br)cn23)cc1	nt	nt	nt	i	nt	nt	nt
CC(C)(C)N1C(=O)[C@H]2[C@@H](c3ccc(Br)cc3)N3C(=O)N(c4ccc(Br)cc4)C(=O)[C@@]3(Cc3ccccc3)[C@H]2C1=O	i	i	i	60	i	i	54
CC(=O)C[C@@H](O)CC(=O)[C@H]1OC(=O)CCCCCc2ccccc21	i	i	nt	i	nt	i	nt
Cn1c(/N=C/c2c(O)ccc3ccccc23)nc2ccccc21	i	i	nt	nt	i	i	nt
C[C@@]12CCC=C[C@H]1[C@H](c1ccoc1)N(Cc1ccccc1)C2=O	i	i	i	79	i	nt	i
CCc1nc2c(OC)cccn2c1N(C)C(=O)c1ccccc1F	nt	nt	nt	i	nt	nt	nt
O=C1CN(C(=O)COc2ccc(Cl)c(Cl)c2)c2ccccc2N1	nt	nt	nt	i	nt	nt	nt
CC(C)C(C)(C#N)NC(=O)CSc1nc2scc(-c3ccco3)c2c(=O)n1-c1ccccc1 (centres undefined)	i	i	nt	70	i	i	44
CCOc1ccccc1NC(=O)c1cccc(NC(=O)c2ccco2)c1	i	i	i	79	i	i	82
COc1ccccc1N(CC(=O)NC1CCCCC1)C(=O)Cn1nnc(-c2ccc(C)o2)n1	nt	nt	i	nt	i	nt	nt
CC(C)CC(c1nnnn1Cc1ccco1)N1CCN(C2CCCC2)CC1 (centres undefined)	i	i	nt	i	i	i	nt
COCCN1Cc2cccc(C(=O)Nc3cccc(-c4nc5ccccc5[nH]4)c3)c2C1=O	i	i	i	80	i	i	89
Cn1nnnc1Sc1ccc(C(=O)O)cc1[N+](=O)[O-]	i	i	i	i	i	i	nt
SMILES	STK33 kinase inh	LANA-H2B inh	Lipid droplet	TAG inh	GSK3B inh	GSK3 alpha inh	TAG conf
CCN(CC)CCNC(=O)c1ccc(NC(=O)Cc2ccc(OC)c(S(=O)(=O)N3CCOCC3)c2)cc1	nt	nt	nt	i	nt	nt	nt
Nc1c(Cl)cc(-c2csc(N3CCCC3c3nc4cc(Cl)c(N5CCCCC5)cc4n3CCCO)n2)cc1Cl (centres undefined)	i	i	nt	93	i	i	128
NC(=O)c1cc(-c2ccccc2)nc(N2CCOCC2)n1	i	i	i	52	i	i	60
Nc1c(Cl)cc(-c2csc(N3CCCC3c3nc4cc(Cl)c(N5CCCCC5)cc4n3CCOCCO)n2)cc1Cl (centres undefined)	i	i	nt	75	i	i	81
Cc1cccc(C)c1NC(=O)CN(C)C(=O)c1ccc(COc2ccccc2)cc1	i	i	i	i	i	i	nt
O=c1cc(-c2cccc(Cl)c2)oc2cccc(O)c12	i	i	i	92	i	i	i
CCN1CCCC1CNC(=O)CS(=O)(=O)Cc1nc(-c2ccccc2C)oc1C (centres undefined)	i	i	i	i	i	i	nt
CCN(CC)c1ccc(/C=N/Nc2nc(C)cc(C)n2)cc1	i	i	i	51	i	i	i
CCC(C)(C)NC(=O)C(c1cccn1C)N(Cc1ccc(OC)cc1)C(=O)Cn1nnc2ccccc21 (centres undefined)	i	i	i	67	i	i	50
O=c1[nH]c(CN2CCN(c3ncccn3)CC2)nc2c(Br)cc(Br)cc12	i	i	i	i	i	i	nt
CCC(=O)N1CCc2cc(S(=O)(=O)N(C)c3ccc(Br)cc3)ccc21	nt	nt	i	nt	i	nt	nt
Cc1cc(C)nc(N/N=C/c2ccccc2)n1	i	i	i	nt	i	i	nt
Cc1cccc(NC(=O)c2ccc3nccnc3c2)n1	i	i	i	i	i	i	nt
O=C(CN1CCN(S(=O)(=O)c2ccc(Cl)c(C(F)(F)F)c2)CC1)NC(=O)NC1CCCCC1	nt	nt	nt	i	nt	nt	nt
COc1ccc(-c2cc(CNc3nc(NC(C)C)nc4cc(-c5ccccc5)sc34)on2)cc1	nt	nt	nt	96	nt	nt	79
CC(=O)Nc1nc(SCc2ccc(Cl)cc2Cl)n[nH]1	i	i	nt	nt	i	i	nt
O=C(NCCc1c[nH]c2ccccc12)C1CCC(Cn2c(=S)[nH]c3ccccc3c2=O)CC1 (centres undefined)	i	i	i	65	i	i	61
